Records with an inconclusive call do not appear. The source made the active and inactive calls.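 How the source made its calls, unless noted: active means RAM network inhibition above 8.4% in each of two replicates, 3 SD over the compound average; inconclusive means above 8.4% inhibition in only one replicate; inactive means 8.4% inhibition or less in each replicate.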
What was measured:
[1] = OD615 S. cerevisiae growth inhibition, permissive medium, pilot counter-assay, permissive growth control for S. cerevisiae lifespan shortening project (AID 705;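 active means growth inhibition above 25% in both replicates, a cutoff set 3 SD above the mean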); settings: OD615, 24 h, at 10 µM, active compounds read high
Method in brief: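 System: engineered DeaD yeast; Medium: permissive raffinose/galactose medium; Compound dosing: 10 µM single dose, 0.25% DMSO; Incubation: 4 h cell pre-growth, 24 h exposure at 30 °C; Technique: OD at 615 nm; Evaluation: growth inhibition from lowered OD615 after 24 h.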

[2] = Restrictive medium S. cerevisiae growth inhibition, OD615, pilot screen of yeast lifespan reduction project, restrictive growth control (AID 706;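 active means growth inhibition above a set limit, 3 SD over mean compound inhibition, in both replicates, cut at about 43% in these data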;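 further: modified DeaD lifespan yeast strain shifted to restrictive glucose medium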); settings: OD615, 48 h, at 10 µM, active compounds read high
Method in brief: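 Material: modified S. cerevisiae; buffer or medium: CSMM-D glucose medium; doses: one concentration, 10 µM final, 0.25% DMSO; incubation: 48 h compound exposure at 30 °C; detection: optical density at 615 nm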

[3] = viability gain of MRP-1-high H69AR cells under doxorubicin, pilot screen, MRP-1 activator project, CellTiter-Glo, duplicate (AID 807;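 active means viability increase at or above a cutoff of the median across tested compounds plus 3 SD, cut at about 8.5% in these data, passing the limit was not always enough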;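 further: compound pretreatment 18-22 h then 72 h combined with doxorubicin; 0% = doxorubicin alone and 100% = vehicle without doxorubicin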); settings: H69AR viability with doxorubicin, CellTiter-Glo luminescence; at 10 µM; active compounds read high
[4] = growth suppression of beta-catenin knockout HCT116, pilot screen, human colon tumor cells (AID 823;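 active means cell viability at or below a set limit in both duplicate runs, the limit being the all-compound median minus 4 SD, cut at about 23% in these data, passing the limit was not always enough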;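 further: 0% = wells killed by 20 µM Hyamine and 100% = untreated DMSO cell wells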); settings: CellTiter-Glo, 60 h, at 10 µM, active compounds read low
[5] = growth suppression of PTEN-deleted HCT116, pilot screen, cell-based, HCT116 clonal line, CellTiter-Glo (AID 824;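 active means viability at or below 27.92% in each of two runs, the all-compound median minus 4 SD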;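 further: 0% = 20 µM Hyamine control and 100% = vehicle cell control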); settings: 60 h, at 10 µM, active compounds read low
[6] = inhibitors of the yeast RAM network, pilot screen, dse1pr::URA3 reporter, 5-FOA selection (AID 869;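 active means inhibition over a set limit, the all-compound mean plus 3 SD, in both replicate runs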;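 further: 0% = DMSO wells with no growth and 100% = 10 µM 1-NA-PP1 with full growth; RAM network block rescues cells from 5-FOA so hits raise OD615 growth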); settings: S. cerevisiae dse1pr::URA3 5-FOA growth, OD615, 2 d; at 10 µM; active compounds read high; strain carries analog-sensitive mutant Cbk1 kinase
[7] = RAM signaling pathway blockade in yeast – S. cerevisiae, Pdr1DBD-CYC8 efflux-inhibited sensitized strain, primary screen (AID 1298);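 further: 0% = DMSO untreated cells without growth and 100% = 10 µM 1-NA-PP1 full growth; higher means more yeast growth rescued from 5-FOA killing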; settings: S. cerevisiae cbk1-as DSE1-URA3 strain, 5-FOA growth OD615, 2 d; at 50 µM; active compounds read high

COc1ccccc1CNc1ncnc2c1cnn2-c1ccccc1
inactive: growth inhibition [1] -13.5% | growth inhibition [2] -7.05% | viability increase [3] -4.76% | viability [4] 74.2% | viability [5] 79% | inhibition [6] 0.575% | RAM network inhibition [7] 0.57%

CC(=O)NC(CCS(C)(=O)=O)C(=O)Nc1ccc(Cl)c(Cl)c1 (configuration not stated)
inactive: growth inhibition [1] -4.26% | growth inhibition [2] -6.39% | viability increase [3] -1.98% | viability [4] 96.9% | viability [5] 89.6% | inhibition [6] 1.11% | RAM network inhibition [7] 1.53%

COc1cccc(C2NC(=O)NC(O)(C(F)(F)F)C2C(=O)c2cccnc2)c1OC (configuration not stated)
inactive: growth inhibition [1] 2.02% | growth inhibition [2] -2.12% | viability increase [3] 0.64% | viability [4] 109% | viability [5] 98.9% | inhibition [6] 1.14% | RAM network inhibition [7] 0.92%

CC1CCCC(C)N1c1nnc(NC(=O)Cn2c(=O)oc3ccccc32)s1 (configuration not stated)
inactive: growth inhibition [1] -4.67% | growth inhibition [2] 9.9% | viability increase [3] 0.39% | viability [4] 95.1% | viability [5] 99.2% | inhibition [6] 1.85% | RAM network inhibition [7] 3.6%

CCOC12NC(=O)CC(=O)N1C(c1ccccc1)=CS2 (configuration not stated)
inactive: growth inhibition [1] -16% | growth inhibition [2] -6.23% | viability increase [3] 2.97% | viability [4] 100% | viability [5] 104% | inhibition [6] 1.85% | RAM network inhibition [7] 6.38%

O=C(CN1CCOCC1)Nc1cc(Cl)ccc1Cl
inactive: growth inhibition [1] -13.4% | growth inhibition [2] -2.5% | viability increase [3] -2.37% | viability [4] 92.6% | viability [5] 101% | inhibition [6] 2.6% | RAM network inhibition [7] 1.66%

C=CCN1C(=O)C2C(C(=O)NC)C3(C)C=CC2(O3)C1C(=O)NCc1ccc(OC)cc1 (configuration not stated)
inactive: growth inhibition [1] -5.37% | growth inhibition [2] 3.69% | viability increase [3] 1.33% | viability [4] 103% | viability [5] 99.9% | inhibition [6] 0.89% | RAM network inhibition [7] 0.49%

O=C(NCCC1=CCCCC1)C1CCN(c2nnc(-n3cccc3)s2)CC1
inactive: growth inhibition [1] 3.32% | growth inhibition [2] 4.32% | viability increase [3] -0.38% | viability [4] 85.2% | viability [5] 82.2% | inhibition [6] 2.42% | RAM network inhibition [7] 1.13%

CCN(CCCNC(=O)Cn1ncc2c(=O)oc3ccccc3c21)c1cccc(C)c1
inactive: growth inhibition [1] 1.03% | growth inhibition [2] 9.37% | viability increase [3] -2.09% | viability [4] 89.9% | viability [5] 87.5% | inhibition [6] 2.57% | RAM network inhibition [7] 3.72%

Cc1cc(Nc2ccc(C(C)C)cc2)n2ncnc2n1
inactive: growth inhibition [1] -6.6% | growth inhibition [2] 7.39% | viability increase [3] -0.35% | viability [4] 95.2% | viability [5] 85.2% | inhibition [6] 0.465% | RAM network inhibition [7] 5.75%

O=C(Nc1ccc(N2CCOCC2)cc1)NC1CCCCC1
inactive: growth inhibition [1] -0.89% | growth inhibition [2] 1.07% | viability increase [3] -1.27% | viability [4] 103% | viability [5] 101% | inhibition [6] -0.22% | RAM network inhibition [7] 9.28%

Cc1ccc(S(=O)(=O)/N=C/c2ccco2)cc1
inactive: growth inhibition [1] -11.7% | growth inhibition [2] -12.3% | viability increase [3] -1.73% | viability [4] 105% | viability [5] 100% | inhibition [6] 0.625% | RAM network inhibition [7] 6.25%

CNc1nc(SCC(=O)OC)nc(N2CCOCC2)n1
inactive: growth inhibition [1] -11.7% | growth inhibition [2] -14.8% | viability increase [3] -1.78% | viability [4] 93.9% | viability [5] 89.3% | inhibition [6] 1.14% | RAM network inhibition [7] 3.47%

Cc1ccc2c(c1)c1c(n2CC(O)CNC(CO)(CO)CO)CCCC1 (configuration not stated)
inactive: growth inhibition [1] -2.98% | growth inhibition [2] -11.3% | viability increase [3] -1.14% | viability [4] 94.9% | viability [5] 90.8% | inhibition [6] 0.175% | RAM network inhibition [7] -0.57%

CCCCCn1c(C(C)NC(=O)CCC)nc2ccccc21 (configuration not stated)
inactive: growth inhibition [1] -3.78% | growth inhibition [2] -2.23% | viability increase [3] -1.22% | viability [4] 85.7% | viability [5] 88.7% | inhibition [6] -0.165% | RAM network inhibition [7] 2.32%

CCOC(=O)c1cc2c(=O)n3ccccc3nc2n(CCCOC)c1=NC(=O)c1cccnc1
inactive: growth inhibition [1] -0.71% | growth inhibition [2] -4.29% | viability increase [3] -4.22% | viability [4] 112% | viability [5] 93.7% | inhibition [6] 0.775% | RAM network inhibition [7] 3.03%

COc1ccc(OC)c(NC(=O)CSc2nnc(Cn3c(=O)sc4ccccc43)n2C)c1
inactive: growth inhibition [1] -10.2% | growth inhibition [2] -1.53% | viability increase [3] -2.91% | viability [4] 94.3% | viability [5] 86.5% | inhibition [6] 2.36% | RAM network inhibition [7] 3.22%

Cc1cc(=O)[nH]c(Cc2ccc(OC(C)C)cc2)n1
inactive: growth inhibition [1] -6.43% | growth inhibition [2] -15.4% | viability increase [3] -1.17% | viability [4] 98.4% | viability [5] 93.2% | inhibition [6] 1.98% | RAM network inhibition [7] 5.82%

CCOc1ccc(NC(=O)CN(c2ccc(OC)cc2)S(C)(=O)=O)cc1
inactive: growth inhibition [1] 6.96% | growth inhibition [2] -0.54% | viability increase [3] 0.19% | viability [4] 98.1% | viability [5] 98.8% | inhibition [6] 1.7% | RAM network inhibition [7] 4.91%

CCCCCCc1c(O)nc(SCC(=O)O)[nH]c1=O
inactive: growth inhibition [1] 5.63% | growth inhibition [2] 13.4% | viability increase [3] 0.25% | viability [4] 108% | viability [5] 101% | inhibition [6] 2.51% | RAM network inhibition [7] -0.58%

COc1ccc(C)cc1NC(=O)CN(c1ccc(F)cc1)S(C)(=O)=O
inactive: growth inhibition [1] -20.5% | growth inhibition [2] -18.5% | viability increase [3] -1.76% | viability [4] 92.4% | viability [5] 103% | inhibition [6] 1.31% | RAM network inhibition [7] 4.09%

COc1ccc(CCNc2nc(=O)[nH]nc2C)cc1OC
inactive: growth inhibition [1] -14.6% | growth inhibition [2] -16.5% | viability increase [3] -1.65% | viability [4] 96% | viability [5] 96.5% | inhibition [6] 2.62% | RAM network inhibition [7] 0.16%

COc1cc(C(=O)Nc2cc(-c3nc4cc(C)ccc4o3)ccc2C)cc(OC)c1OC
inactive: growth inhibition [1] 3.69% | growth inhibition [2] 8.25% | viability increase [3] -2.34% | viability [4] 97% | viability [5] 95.2% | inhibition [6] 0.43% | RAM network inhibition [7] -0.15%

COc1ccc(OC)c(N(CC(=O)Nc2ccc3c(c2)OCCO3)S(C)(=O)=O)c1
inactive: growth inhibition [1] -6.81% | growth inhibition [2] -3.32% | viability increase [3] -2.52% | viability [4] 92.4% | viability [5] 89.8% | inhibition [6] 0.825% | RAM network inhibition [7] 3.49%

O=C(Cn1ncc2ccccc21)N1CCc2ccccc21
inactive: growth inhibition [1] -9.24% | growth inhibition [2] -14.6% | viability increase [3] -3% | viability [4] 72.2% | viability [5] 84.2% | inhibition [6] 1.26% | RAM network inhibition [7] 3.51%

CS(=O)(=O)N1CCN(c2nc(-c3ccccc3)cs2)CC1
inactive: growth inhibition [1] 10.1% | growth inhibition [2] 3.18% | viability increase [3] 0.2% | viability [4] 99.9% | viability [5] 94.4% | inhibition [6] -0.535% | RAM network inhibition [7] -0.16%

O=C(O)c1ccc(NS(=O)(=O)c2ccc3c(c2)OCCO3)cc1
inactive: growth inhibition [1] 4.96% | growth inhibition [2] -3.53% | viability increase [3] 0.04% | viability [4] 107% | viability [5] 108% | inhibition [6] 0.975% | RAM network inhibition [7] 1.55%

COC(=O)c1ccc(N2CCOCC2)c(NC(=O)Nc2cccc(OC)c2)c1
inactive: growth inhibition [1] -14.5% | growth inhibition [2] -8.03% | viability increase [3] -5.3% | viability [4] 84.4% | viability [5] 77.1% | inhibition [6] 1.09% | RAM network inhibition [7] 5.95%

Cc1c(C(=O)NCc2cccnc2)oc2ccccc12
inactive: growth inhibition [1] -3.83% | growth inhibition [2] -5.65% | viability increase [3] -3.9% | viability [4] 99.2% | viability [5] 87% | inhibition [6] 1.27% | RAM network inhibition [7] 1.07%

O=c1[nH]c2ccc(Cl)cc2c(-c2ccccc2)c1N1CCOCC1
inactive: growth inhibition [1] -4.65% | growth inhibition [2] -0.51% | viability increase [3] -3.04% | viability [4] 89.4% | viability [5] 88% | inhibition [6] 0.985% | RAM network inhibition [7] 1.15%

Cc1ccc(-c2nc(CS(=O)CC(=O)NCCN3CCCC3)c(C)o2)cc1 (configuration not stated)
inactive: growth inhibition [1] -8.03% | growth inhibition [2] -5.56% | viability increase [3] -2.7% | viability [4] 86.4% | viability [5] 99.3% | inhibition [6] 0.18% | RAM network inhibition [7] 0.43%

COC(=O)C1=C(C)N2C(=O)CSC2=NC1c1ccc2c(c1)OCO2 (configuration not stated)
active: growth inhibition [2] 53.2%
inactive: growth inhibition [1] 5.86% | viability increase [3] 0.55% | viability [4] 93.3% | viability [5] 98.8% | inhibition [6] 0.03% | RAM network inhibition [7] 0.78%

CCCOC(=O)C1=C(C)NC2=C(C(=O)C(C(=O)OC)C(C)C2)C1c1ccc(N(CC)CC)cc1 (configuration not stated)
inactive: growth inhibition [1] -10.6% | growth inhibition [2] -19.6% | viability increase [3] -3.23% | viability [4] 65.7% | viability [5] 56.8% | inhibition [6] 1.56% | RAM network inhibition [7] 1.46%

Cc1ccc(NC(=O)CSc2nnc(Cn3c(=O)sc4ccccc43)n2C)cc1Cl
inactive: growth inhibition [1] -1.48% | growth inhibition [2] -18.1% | viability increase [3] -4.78% | viability [4] 92.3% | viability [5] 86.6% | inhibition [6] 1.81% | RAM network inhibition [7] 4.65%

O=C1CN(C(=O)COC(=O)C2CC(=O)N(Cc3ccco3)C2)c2ccccc2N1 (configuration not stated)
inactive: growth inhibition [1] -12% | growth inhibition [2] -16.7% | viability increase [3] -2.08% | viability [4] 102% | viability [5] 104% | inhibition [6] 1.06% | RAM network inhibition [7] 4.09%

CC(C)N(Cc1nc(-c2ccccc2)no1)C(=O)Cc1ccccc1
inactive: growth inhibition [1] -14.4% | growth inhibition [2] -16.3% | viability increase [3] -2.2% | viability [4] 87.1% | viability [5] 79.3% | inhibition [6] -0.4% | RAM network inhibition [7] 2.86%

— PubChem BioAssay
